Data taken from ChEMBL document CHEMBL4024793, “Development of Stem-Cell-Mobilizing Agents Targeting CXCR4 Receptor for Peripheral Blood Stem Cell Transplantation and Beyond” (J Med Chem, 2018).
The source made the active and inactive calls. The rule behind the calls is not given here.

Tests used:
[1] = target: C-C chemokine receptor type 7 (Homo sapiens) (UniProt P32248); assay: Antagonist activity at human CCR7 expressed in CHOK1 cells assessed as inhibition of CCL19-induced cAMP accumulation at 10 uM preincubated for 30 mins followed agonist addition measured after 30 to 60 mins; format: functional, cell-based
Method in brief: (§1)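 GPCR cAMP assay with a single test concentration of 10 μM; result expressed as percentage inhibition for each chemokine receptor.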

[2] = system: Mus musculus; assay: In vivo antagonist activity at CXCR4 in C57BL/6 mouse assessed as induction of lymphocytes molization at 35 mg/kg, sc measured after 2 hrs relative to AMD3100; format: functional; parameters: scale not given: the % may be the effect or the level left
Method in brief: (§2)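 C57BL/6 mice given a single SC injection at 6 or 35 mg/kg. Blood collected 2 h after dosing and analysed for total white blood cells, neutrophils, lymphocytes and monocytes.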

[3] = target: C-X-C chemokine receptor type 3 (Homo sapiens) (UniProt P49682); assay: Antagonist activity at human CXCR3 expressed in CHOK1 cells assessed as inhibition of CXCL11-induced cAMP accumulation at 10 uM preincubated for 30 mins followed agonist addition measured after 30 to 60 mins; format: functional, cell-based; method in brief: as §1
[4] = system: Rattus norvegicus; assay: Cardiotoxicity in Sprague-Dawley rat assessed as effect on heart weight at 50 mg/kg/day, sc administered for 14 days relative to control; format: toxicity, organism-based; settings: in vivo, 336 h
Method in brief: (§3)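 Non-GLP 14-day repeated-dose study in SD rats given 50 mg/kg/day SC. Major organs (liver, kidney, lung, heart) compared with vehicle for size, weight and colour. Blood analysed for hematological and biochemical parameters.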

[5] = target: C-C chemokine receptor type 10 (Homo sapiens) (UniProt P46092); assay: Antagonist activity at human CCR10 expressed in CHOK1 cells assessed as inhibition of CCL27-induced cAMP accumulation at 10 uM preincubated for 30 mins followed agonist addition measured after 30 to 60 mins; format: functional, cell-based; method in brief: as §1
[6] = target: Cytochrome P450 1A2 (Homo sapiens, UniProt P05177); assay: Inhibition of human liver microsomal CYP1A2; format: ADME
[7] = target: C-X-C chemokine receptor type 5 (Homo sapiens) (UniProt P32302); assay: Antagonist activity at human CXCR5 expressed in CHOK1 cells assessed as inhibition of CXCL13-induced cAMP accumulation at 10 uM preincubated for 30 mins followed agonist addition measured after 30 to 60 mins; format: functional, cell-based; method in brief: as §1
[8] = system: Mus musculus; assay: In vivo antagonist activity at CXCR4 in C57BL/6 mouse assessed as induction of neutrophils molization at 35 mg/kg, sc measured after 2 hrs relative to AMD3100; format: functional; parameters: scale not given: the % may be the effect or the level left; method in brief: as §2
[9] = target: Cytochrome P450 2C9 (Homo sapiens, UniProt P11712); assay: Inhibition of human liver microsomal CYP2C9; format: ADME
[10] = system: Mus musculus; assay: Induction hematopoietic stem cell mobilization in sc dosed C57BL/6 mouse assessed as increase in CXCR4+ cells in blood measured after 2 hrs by APC-conjugated anti-CXCR4 -staining based flow cytometry relative to vehicle control; format: functional; settings: C57BL/6, sc, read-out: MED
Method in brief: (§4)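 Male C57BL/6 mice, 8–10 weeks old, given a single SC injection at escalating doses of 1, 6, 20, 35 and 50 mg/kg. Blood collected 2 h later and stained with antibodies including APC-anti-CXCR4. CXCR4⁺ cells counted by flow cytometry, at least 60,000 events per sample. n = 3 per group; mean ± SEM; t test against vehicle.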

[11] = system: Rattus norvegicus; assay: Cardiotoxicity in Sprague-Dawley rat assessed as effect on heart color at 50 mg/kg/day, sc administered for 14 days relative to control; format: toxicity, organism-based; settings: in vivo, 336 h; method in brief: as §3
[12] = system: Rattus norvegicus; assay: Hepatotoxicity in Sprague-Dawley rat assessed as effect on liver weight at 50 mg/kg/day, sc administered for 14 days relative to control; format: toxicity, organism-based; settings: in vivo, 336 h; method in brief: as §3
[13] = target: Cytochrome P450 2D6 (Homo sapiens, UniProt P10635); assay: Inhibition of human liver microsomal CYP2D6; format: ADME
[14] = target: C-C chemokine receptor type 5 (Homo sapiens) (UniProt P51681); assay: Antagonist activity at human CCR5 expressed in CHOK1 cells assessed as inhibition of CCL3-induced cAMP accumulation at 10 uM preincubated for 30 mins followed agonist addition measured after 30 to 60 mins; format: functional, cell-based; method in brief: as §1
[15] = Cmax in C57BL/6 mouse at 6 mg/kg, sc measured up to 4 hrs post dose by LC-MS/MS analysis; format: ADME, organism-based; parameters: dose 6 mg/kg, route subcutaneous; settings: in vivo
Method in brief: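 Male C57BL/6 mice (23.4–25.4 g), quarantined one week, non-fasted, n = 3; single SC dose of 6 mg/kg in 100% saline. Blood taken by cardiac puncture at 0, 0.03, 0.08, 0.25, 1, 1.5, 2 and 4 h and stored at -80 °C. Plasma analysed by LC–MS/MS; parameters from non-compartmental analysis; mean ± SD.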

[16] = target: Cytochrome P450 2C19 (Homo sapiens, UniProt P33261); assay: Inhibition of human liver microsomal CYP2C19; format: ADME
[17] = system: Rattus norvegicus; assay: Cardiotoxicity in Sprague-Dawley rat assessed as effect on heart size at 50 mg/kg/day, sc administered for 14 days relative to control; format: toxicity, organism-based; settings: in vivo, 336 h; method in brief: as §3
[18] = target: T1, C-X-C chemokine receptor type 4 (Homo sapiens, UniProt P61073); assay: Antagonist activity at human CXCR4 expressed in CHOK1 cells assessed as inhibition of SDF1a-induced cAMP accumulation at 10 uM preincubated for 30 mins followed agonist addition measured after 30 to 60 mins; format: functional, cell-based; method in brief: as §1
[19] = system: Mus musculus; assay: In vivo antagonist activity at CXCR4 in C57BL/6 mouse assessed as induction of monocytes molization at 35 mg/kg, sc measured after 2 hrs relative to AMD3100; format: functional; parameters: scale not given: the % may be the effect or the level left; method in brief: as §2
[20] = system: Rattus norvegicus; assay: Renal toxicity in Sprague-Dawley rat assessed as effect on kidney weight at 50 mg/kg/day, sc administered for 14 days relative to control; format: organism-based; settings: in vivo, 336 h; method in brief: as §3
[21] = system: Mus musculus; assay: Induction of hematopoietic stem cell mobilization in C57BL/6 mouse assessed as increase in CFU-GM colonies from PBMC at 6 mg/kg, sc administered on day 5 post 100 ug/kg/day G-CSF addition for 4 days measured after 2 hrs post compound dose by colony forming assay relative to G-CSF alone; format: functional
Method in brief: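 Male C57BL/6 mice given G-CSF 100 µg/kg SC daily for 4 days. On day 5, G-CSF was co-injected SC with compound. Heparinized blood taken 2 h later; PBMCs isolated and cultured in methylcellulose medium for 10–14 days. CFU-GM colonies (aggregates of ≥50 cells) counted under an inverted microscope. Mean ± SEM, 8–12 mice per group, t test.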

[22] = system: Rattus norvegicus; assay: Toxicity in Sprague-Dawley rat assessed as effect on lung size at 50 mg/kg/day, sc administered for 14 days relative to control; format: organism-based; settings: in vivo, 336 h; method in brief: as §3
[23] = system: Mus musculus; assay: Induction hematopoietic stem cell mobilization in C57BL/6 mouse assessed as increase in CXCR4+ cells in blood at 50 mg/kg, sc measured after 2 hrs by APC-conjugated anti-CXCR4-staining based flow cytometry relative to vehicle control; format: functional, organism-based; method in brief: as §4
[24] = target: C-X-C chemokine receptor type 1 (Homo sapiens) (UniProt P25024); assay: Antagonist activity at human CXCR1 expressed in CHOK1 cells assessed as inhibition of interleukin-8-induced cAMP accumulation at 10 uM preincubated for 30 mins followed agonist addition measured after 30 to 60 mins; format: functional, cell-based; method in brief: as §1
[25] = target: T1, C-X-C chemokine receptor type 4; assay: Displacement of [125I]CXCL12 from human CXCR4 expressed in HEK293 cell membranes after 1.5 hrs by Topcount method

T1 sequence (P61073 whole entry): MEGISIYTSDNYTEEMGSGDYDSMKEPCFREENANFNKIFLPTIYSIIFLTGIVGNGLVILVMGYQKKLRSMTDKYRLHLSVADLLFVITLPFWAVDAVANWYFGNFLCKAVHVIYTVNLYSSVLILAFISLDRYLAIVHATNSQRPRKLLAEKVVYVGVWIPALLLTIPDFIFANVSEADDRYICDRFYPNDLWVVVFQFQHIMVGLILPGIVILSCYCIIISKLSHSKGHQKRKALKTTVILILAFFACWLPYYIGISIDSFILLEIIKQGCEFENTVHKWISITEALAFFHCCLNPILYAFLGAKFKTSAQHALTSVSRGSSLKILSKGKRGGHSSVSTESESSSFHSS
Sequence of Cytochrome P450 2D6 (P10635 whole entry): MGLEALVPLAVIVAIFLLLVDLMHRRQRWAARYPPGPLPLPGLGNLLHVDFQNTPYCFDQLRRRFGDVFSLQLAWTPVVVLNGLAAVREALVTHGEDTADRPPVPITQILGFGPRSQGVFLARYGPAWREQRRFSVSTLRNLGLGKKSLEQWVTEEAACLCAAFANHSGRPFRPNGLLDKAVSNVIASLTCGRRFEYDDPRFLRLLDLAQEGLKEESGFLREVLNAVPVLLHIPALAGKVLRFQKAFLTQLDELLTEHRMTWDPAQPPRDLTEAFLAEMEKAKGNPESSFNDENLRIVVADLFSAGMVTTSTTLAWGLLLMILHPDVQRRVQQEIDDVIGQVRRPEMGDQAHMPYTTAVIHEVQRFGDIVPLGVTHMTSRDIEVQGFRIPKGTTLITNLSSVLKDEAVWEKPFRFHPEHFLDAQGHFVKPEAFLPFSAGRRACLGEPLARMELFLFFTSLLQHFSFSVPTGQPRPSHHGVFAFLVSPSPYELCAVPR
Sequence of C-C chemokine receptor type 7 (Homo sapiens) (P32248 whole entry): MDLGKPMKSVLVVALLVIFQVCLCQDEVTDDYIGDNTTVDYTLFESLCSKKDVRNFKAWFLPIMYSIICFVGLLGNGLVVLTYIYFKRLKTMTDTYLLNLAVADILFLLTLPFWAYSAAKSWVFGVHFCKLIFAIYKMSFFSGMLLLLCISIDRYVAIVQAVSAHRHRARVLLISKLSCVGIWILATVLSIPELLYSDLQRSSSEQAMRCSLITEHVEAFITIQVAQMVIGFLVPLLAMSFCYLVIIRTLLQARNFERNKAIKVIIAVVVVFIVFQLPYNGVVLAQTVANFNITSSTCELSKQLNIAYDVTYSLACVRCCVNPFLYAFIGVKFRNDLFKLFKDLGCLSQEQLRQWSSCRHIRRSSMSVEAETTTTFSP
Sequence of C-C chemokine receptor type 10 (Homo sapiens) (P46092 whole entry): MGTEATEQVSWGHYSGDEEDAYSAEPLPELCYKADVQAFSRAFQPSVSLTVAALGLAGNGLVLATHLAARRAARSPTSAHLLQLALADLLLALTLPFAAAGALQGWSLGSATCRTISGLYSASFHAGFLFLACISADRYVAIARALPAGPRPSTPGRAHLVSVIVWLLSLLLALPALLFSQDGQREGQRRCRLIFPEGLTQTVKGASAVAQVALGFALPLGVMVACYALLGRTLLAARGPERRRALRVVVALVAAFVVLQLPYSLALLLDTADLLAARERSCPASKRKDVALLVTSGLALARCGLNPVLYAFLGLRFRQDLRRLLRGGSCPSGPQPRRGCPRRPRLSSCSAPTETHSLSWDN
Sequence of Cytochrome P450 2C9 (P11712 whole entry): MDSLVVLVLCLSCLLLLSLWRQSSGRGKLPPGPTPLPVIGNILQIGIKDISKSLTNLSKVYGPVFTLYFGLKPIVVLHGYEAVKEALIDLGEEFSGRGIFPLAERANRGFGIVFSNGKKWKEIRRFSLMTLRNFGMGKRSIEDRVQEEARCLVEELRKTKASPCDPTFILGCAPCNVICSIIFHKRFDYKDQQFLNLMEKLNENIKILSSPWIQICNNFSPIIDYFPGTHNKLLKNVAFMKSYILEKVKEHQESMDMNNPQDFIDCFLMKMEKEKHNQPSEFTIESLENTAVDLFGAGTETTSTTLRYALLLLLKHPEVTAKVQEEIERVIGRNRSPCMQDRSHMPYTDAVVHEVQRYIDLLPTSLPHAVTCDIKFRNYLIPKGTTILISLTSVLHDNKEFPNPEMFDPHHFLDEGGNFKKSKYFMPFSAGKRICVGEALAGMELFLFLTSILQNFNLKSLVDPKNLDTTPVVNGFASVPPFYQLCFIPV
Sequence of C-X-C chemokine receptor type 1 (Homo sapiens) (P25024 whole entry): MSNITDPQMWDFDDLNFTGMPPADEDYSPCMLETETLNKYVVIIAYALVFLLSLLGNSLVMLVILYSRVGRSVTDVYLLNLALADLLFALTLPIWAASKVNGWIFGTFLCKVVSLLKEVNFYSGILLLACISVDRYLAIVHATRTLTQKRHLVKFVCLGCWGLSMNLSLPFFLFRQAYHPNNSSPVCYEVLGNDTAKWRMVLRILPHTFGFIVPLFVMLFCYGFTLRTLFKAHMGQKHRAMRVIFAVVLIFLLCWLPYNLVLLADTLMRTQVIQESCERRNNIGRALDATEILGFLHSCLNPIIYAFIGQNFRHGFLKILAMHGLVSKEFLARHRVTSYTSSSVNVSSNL
Sequence of C-X-C chemokine receptor type 5 (Homo sapiens) (P32302 whole entry): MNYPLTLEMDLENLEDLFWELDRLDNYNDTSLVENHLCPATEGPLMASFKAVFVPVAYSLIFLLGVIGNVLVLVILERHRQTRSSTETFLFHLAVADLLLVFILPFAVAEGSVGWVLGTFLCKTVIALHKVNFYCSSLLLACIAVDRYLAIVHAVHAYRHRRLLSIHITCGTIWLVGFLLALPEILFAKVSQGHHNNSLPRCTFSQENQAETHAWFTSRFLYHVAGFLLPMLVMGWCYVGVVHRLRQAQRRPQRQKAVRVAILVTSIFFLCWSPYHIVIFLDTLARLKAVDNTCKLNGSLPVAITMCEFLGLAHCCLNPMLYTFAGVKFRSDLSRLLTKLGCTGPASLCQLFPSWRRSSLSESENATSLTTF
Sequence of Cytochrome P450 2C19 (P33261 whole entry): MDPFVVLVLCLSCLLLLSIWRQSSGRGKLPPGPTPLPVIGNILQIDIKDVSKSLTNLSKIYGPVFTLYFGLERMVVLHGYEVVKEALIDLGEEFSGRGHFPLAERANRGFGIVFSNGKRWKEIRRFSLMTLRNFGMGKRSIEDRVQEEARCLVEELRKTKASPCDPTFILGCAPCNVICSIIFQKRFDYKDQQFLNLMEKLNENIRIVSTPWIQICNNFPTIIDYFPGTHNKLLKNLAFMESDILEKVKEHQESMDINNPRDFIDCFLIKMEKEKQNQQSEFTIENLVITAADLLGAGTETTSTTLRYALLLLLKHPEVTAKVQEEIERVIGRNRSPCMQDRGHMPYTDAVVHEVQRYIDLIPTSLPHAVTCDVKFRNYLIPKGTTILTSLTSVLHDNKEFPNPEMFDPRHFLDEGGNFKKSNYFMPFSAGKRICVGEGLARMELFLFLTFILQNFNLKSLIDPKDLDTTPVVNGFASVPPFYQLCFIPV
Sequence of C-C chemokine receptor type 5 (Homo sapiens) (P51681 whole entry, looked up): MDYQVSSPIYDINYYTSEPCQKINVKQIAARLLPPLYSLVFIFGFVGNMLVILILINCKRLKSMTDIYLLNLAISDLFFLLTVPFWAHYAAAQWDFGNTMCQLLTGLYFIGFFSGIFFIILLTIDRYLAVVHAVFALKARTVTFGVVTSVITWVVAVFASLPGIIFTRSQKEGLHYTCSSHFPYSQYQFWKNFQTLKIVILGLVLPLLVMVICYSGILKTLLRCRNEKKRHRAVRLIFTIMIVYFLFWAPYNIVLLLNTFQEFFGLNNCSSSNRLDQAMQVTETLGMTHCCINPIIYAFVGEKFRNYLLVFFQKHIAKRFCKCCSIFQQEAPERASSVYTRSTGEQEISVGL
Sequence of C-X-C chemokine receptor type 3 (Homo sapiens) (P49682 whole entry): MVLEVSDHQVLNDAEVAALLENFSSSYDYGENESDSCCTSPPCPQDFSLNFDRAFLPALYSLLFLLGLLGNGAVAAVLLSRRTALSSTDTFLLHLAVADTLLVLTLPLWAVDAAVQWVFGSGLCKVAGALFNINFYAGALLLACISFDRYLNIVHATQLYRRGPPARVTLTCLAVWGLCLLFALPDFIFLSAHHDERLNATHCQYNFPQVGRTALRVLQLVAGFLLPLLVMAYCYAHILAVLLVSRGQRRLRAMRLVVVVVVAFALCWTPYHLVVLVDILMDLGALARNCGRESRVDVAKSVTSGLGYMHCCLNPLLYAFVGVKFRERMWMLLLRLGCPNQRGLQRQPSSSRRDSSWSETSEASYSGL
Sequence of Cytochrome P450 1A2 (P05177 whole entry): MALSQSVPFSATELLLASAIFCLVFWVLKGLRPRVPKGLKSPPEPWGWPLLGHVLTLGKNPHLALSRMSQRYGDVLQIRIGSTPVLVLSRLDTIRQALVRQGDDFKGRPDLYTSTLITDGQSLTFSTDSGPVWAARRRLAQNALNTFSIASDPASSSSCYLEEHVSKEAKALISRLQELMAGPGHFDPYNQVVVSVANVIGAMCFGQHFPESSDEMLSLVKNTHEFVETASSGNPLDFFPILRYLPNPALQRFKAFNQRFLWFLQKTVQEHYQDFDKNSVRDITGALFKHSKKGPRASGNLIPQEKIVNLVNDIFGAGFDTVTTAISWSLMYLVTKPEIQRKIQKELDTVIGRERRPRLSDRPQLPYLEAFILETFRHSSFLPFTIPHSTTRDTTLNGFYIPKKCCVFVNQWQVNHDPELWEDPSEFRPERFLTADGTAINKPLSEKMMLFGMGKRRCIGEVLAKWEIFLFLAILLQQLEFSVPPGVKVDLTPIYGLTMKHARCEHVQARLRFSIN

SMILES: Cc1cc(NC2CCN(C(=O)CCNCC(=O)O)CC2)nc(NCc2cn(CCCNCCCNC3CCCCC3)nn2)n1
- Efficacy [1]: -4.2%
- Activity [2]: 30 - 50%
- Efficacy [3]: -7.6%
- Activity [4]: Non-Toxic
- Efficacy [5]: 0.5%
- IC50 [6]: > 100 µM
- Efficacy [7]: -11%
- Activity [8]: 30 - 50%
- IC50 [9]: > 100 µM
- minimal effective dose [10]: 6 mg/kg
- Activity [11]: Non-Toxic
- Activity [12]: Non-Toxic
- IC50 [13]: > 100 µM
- Efficacy [14]: 0.5%
- Cmax [15]: 16400 ng/mL
- IC50 [16]: > 100 µM
- Activity [17]: Non-Toxic
- Efficacy [18]: 73.4%
- Activity [19]: 30 - 50%
- Activity [20]: Non-Toxic
- fold change (FC) [21]: 5.3
- Activity [22]: Non-Toxic
- Activity [23]: inactive
- Efficacy [24]: 0.3%
- IC50 [25]: 0.0342 µM
